procasp3 activ: activates human procaspase-3. P42574. recombinant procaspase-3 D3A, Ac-DEVD-pNA absorbance 405 nm. activation, % at 8.5 µM. actives 0.11% (n = 330,000). AID 463141;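 active means activation above the mean of all tested compounds plus 3 SD, cut at about 21% in these data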
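Evaluation: percent activation relative to control range; Material: Procaspase-3 D3A mutant, all three cleavage aspartates alanine; Compound: single dose, 8.5 µM nominal compound, 0.8% DMSO; Replication: one well per compound; Signal: absorbance at 405 nm, 0 and 120 min; Schedule: 1 h preincubation plus 2 h reaction at 25 °C.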
EBNA-1 inhibitor: blocks EBNA-1 binding to DNA; EBNA-1 DNA binding, fluorescence polarization; inhibition, % at 14.8 µM; actives 0.34% (n = 300,000); AID 1950; in the data active means inhibition above about 28%
proCasp7 act: counter-screen for procaspase-3 activators: activators of human procaspase-7; recombinant procaspase-7, Ac-DEVD-pNA absorbance 405 nm; D23A/D198A/D206A triple mutant, cannot self-cleave; scale: DMSO 0, 5 µM enzyme 100; P55210; AID 463210; activation, % at 8.5 µM; actives 0.093% (n = 330,000);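 active means percent activation above the screen-wide mean plus 3 SD, cut at about 25% in these data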
Target sequence (P55210 whole entry D23A/D198A/D206A): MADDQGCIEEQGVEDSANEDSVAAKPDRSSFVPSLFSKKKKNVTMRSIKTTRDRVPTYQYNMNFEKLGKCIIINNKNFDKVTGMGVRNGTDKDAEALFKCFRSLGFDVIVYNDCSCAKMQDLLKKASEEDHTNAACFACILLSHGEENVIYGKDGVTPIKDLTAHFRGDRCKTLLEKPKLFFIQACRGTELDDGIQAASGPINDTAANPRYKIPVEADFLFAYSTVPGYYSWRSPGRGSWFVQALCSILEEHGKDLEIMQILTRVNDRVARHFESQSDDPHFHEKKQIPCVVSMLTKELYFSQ
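Assay system: Uncleavable procaspase-7 mutant enzyme | Input: 2 µM procaspase-7 mutant as dispensed | Timing: 1 h compound preincubation, 2 h substrate cleavage, 25 °C | Repeats: One well per compound | Control set: DMSO wells as 0%, DMSO with 5 µM added PC-7 as 100% | Technique: Epi-absorbance of released pNA at 405 nm, two timepoints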
Apaf1 inhib: blocks human Apaf-1 apoptosome activity | O14727 | reconstituted apoptosome caspase-3 activity, DEVD-Rh110 fluorescence | inhibition, % at 20 µM | actives 0.71% (n = 330,000) | AID 489030; active means inhibition of at least 40% at 20 µM
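Material: reconstituted apoptosome with Apaf-1, cytochrome c, caspase-9, procaspase-3, dATP / Buffer or medium: pH 7.5 Hepes buffer with CHAPS, BSA, DTT / Also added: cytochrome c with DEVD-Rh110 / Schedule: compound with Apaf-1, dATP, procaspase-3 30 min, then 50 min reaction, room temperature / Technique: rhodamine 110 fluorescence at Ex 480/Em 540 nm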
GSTO1 inh: GSTO1 inhibition, counter-screen for RBBP9 inhibitors | P78417 | recombinant GSTO1, activity-based probe fluorescence polarization | inhibition, % at 5.96 µM | actives 1.1% (n = 300,000);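 active means inhibition above the campaign mean inhibition plus 3 SD, cut at about 35% in these data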
Target sequence (P78417 whole entry, looked up): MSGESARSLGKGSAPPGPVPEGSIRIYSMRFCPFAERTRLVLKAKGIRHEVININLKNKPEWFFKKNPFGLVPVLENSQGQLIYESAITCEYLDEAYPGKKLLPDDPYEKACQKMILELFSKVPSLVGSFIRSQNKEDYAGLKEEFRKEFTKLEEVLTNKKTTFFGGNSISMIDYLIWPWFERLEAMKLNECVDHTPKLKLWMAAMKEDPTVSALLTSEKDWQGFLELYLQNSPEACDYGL
ZTA DNA inh: ZTA (EBV) inhibition in EBNA-1 counter-screen. actives 0.15% (n = 320,000). inhibition, % at 11 µM. P03206. AID 2234. ZTA-DNA binding, fluorescence polarization; in the data active means inhibition above about 33%
Apaf-1 inh conf2: Apaf-1 inhibition, single-dose confirmed; shares compounds with Apaf1 inhib; reconstituted apoptosome, caspase-3 DEVD-Rh110 fluorescence; inhibition, % at 20 µM; actives 25% (n = 1,800);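 active means mean inhibition of at least 40% at 20 µM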
Rh110 quench: counter-screen for Apaf-1 inhibitors: fluorescence interference | activation (fluorescence interference), % at 20 µM | 1,800 tested, under 10 active | shares compounds with Apaf1 inhib | Rh110 fluorescence interference, quenched caspase reaction | AID 504615;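 active means signal rise of 40% or more at 20 µM, treated as a fluorescence artifact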
Fluor interf inh: counter-screen for Apaf-1 inhibitors: fluorescence interference, dose response. IC50, µM. fluorescence interference counterscreen, Apaf-1 assay format. AID 588538. 460 tested, under 10 active. shares compounds with Apaf1 inhib; call rule not given here
Of the large screens only hits and unclear results are named; the others gave an inactive call (follow-up assays come after a bar, where shown); ! = not active in a repeat. Sampled rows, rich in hits. Any-hit rate of the full collection: about 1.8%.

Cc1cc(C)nc(SCC(=O)c2ccc(F)cc2)n1	none
Cc1nnc(N=c2ssnc2Cl)o1	Apaf1 inhib 50 (no result: EBNA-1 inhibitor, GSTO1 inh) | Apaf-1 inh conf2 57 | Rh110 quench inactive | Fluor interf inh inactive
COc1ccccc1-c1nnc(SC(C(=O)c2c[nH]c3ccccc23)c2ccccc2)n1C (configuration not stated)	none
COc1cc2c(C#N)c(N3CCCC3)nc(N)c2c(N)n1	Apaf1 inhib 84 | Apaf-1 inh conf2 49! | Rh110 quench inactive
O=[N+]([O-])c1cc(F)c2cccnc2c1O	Apaf1 inhib 64, GSTO1 inh 58 | Apaf-1 inh conf2 inactive | Rh110 quench inactive
CCOc1ccc(C(=O)CSc2nnc3ccccn23)cc1	none
COc1ccc(-c2cc(C(=O)NCc3ccc(Cl)cc3)no2)cc1OC	none
O=C(N/N=C/c1ccc(-c2ccc([N+](=O)[O-])cc2)o1)c1cccnc1	none
O=C1c2ccccc2-c2onc3c(N4CCN(CCO)CC4)cc(N4CCN(C(=O)c5ccco5)CC4)c1c23	Apaf1 inhib 52, GSTO1 inh 37 | Apaf-1 inh conf2 inactive | Rh110 quench inactive
CN(C)CCCNC(=O)C[C@H]1C[C@H](C(=O)N2CCCCC2)[C@@]2(CCc3ccccc3)c3[nH]c4ccc(Cl)cc4c3CCN2C1=O	Apaf1 inhib 74 (no result: EBNA-1 inhibitor, GSTO1 inh, ZTA DNA inh) | Apaf-1 inh conf2 inactive | Rh110 quench inactive
Oc1ccc(/C=N/Nc2cc(N3CCCC3)nc(N3CCCC3)n2)cc1	Apaf1 inhib 97 | Apaf-1 inh conf2 100 | Rh110 quench inactive | Fluor interf inh inactive
CC1=CC(C)(C)Nc2ccc(C)cc21	none
COc1cc2nc(N3CCNCC3)nc(N)c2cc1OC	Apaf1 inhib 61 | Apaf-1 inh conf2 66 | Rh110 quench inactive | Fluor interf inh inactive
CCOc1cc(C2C3=C(CC(C)(C)CC3=O)N(C)C3=C2C(=O)CC(C)(C)C3)ccc1O	none
Cc1ccc(C(=O)Nc2cccc(S(=O)(=O)N3CCCCC3)c2)cc1[N+](=O)[O-]	none (no result: EBNA-1 inhibitor, GSTO1 inh)
COc1ccc(CCNC(=O)COC(=O)C2CC2C)cc1OC (configuration not stated)	none (no result: EBNA-1 inhibitor, GSTO1 inh)
CCC(CO)Oc1cc(NCc2cccc(Cl)c2)c2ncn(C(C)C)c2c1 (configuration not stated)	Apaf1 inhib 73 (no result: EBNA-1 inhibitor, GSTO1 inh, ZTA DNA inh) | Apaf-1 inh conf2 inactive | Rh110 quench inactive
Cc1cc(C)c(C#N)c(SCC(=O)Nc2nonc2N)n1	Apaf1 inhib 63.6 | Apaf-1 inh conf2 inactive | Rh110 quench inactive
Cc1ccc(S(=O)(=O)N(C)C)cc1NC(=S)Nc1cccc2ccccc12	Apaf1 inhib 93.2 | Apaf-1 inh conf2 inactive | Rh110 quench inactive
COc1cc2c(cc1OC)-c1cc3ccc4c(c3c[n+]1CC2)OCO4	Apaf1 inhib 73.4, GSTO1 inh 41.7 | Apaf-1 inh conf2 inactive | Rh110 quench inactive
CCC1CCCCN1C(=O)COc1ccc(N(C)S(=O)(=O)c2ccc(C)cc2)cc1 (configuration not stated)	Apaf1 inhib 51 | Apaf-1 inh conf2 inactive | Rh110 quench inactive
NC1(C#Cc2ccc3c(=O)c4ccccc4sc3c2)CCCCC1	Apaf1 inhib 60 (no result: EBNA-1 inhibitor, GSTO1 inh, ZTA DNA inh) | Apaf-1 inh conf2 inactive | Rh110 quench inactive
CCOc1ccc(NS(=O)(=O)c2ccc(C(=O)NNC(=O)c3ccccc3O)cc2)cc1	none
COc1ccc(S[C@@H](CCN2CC[C@H](NC(=O)OCc3ccccc3)CCC2=O)c2ccccc2)cc1	none (no result: EBNA-1 inhibitor, GSTO1 inh, ZTA DNA inh)
CC(=O)NNC(=S)Nc1cc(S(=O)(=O)N(C)C)ccc1C	none
CCN1/C(=C/c2ccc3ccccc3[n+]2CC)C=Cc2ccccc21	Apaf1 inhib 41 | Apaf-1 inh conf2 inactive | Rh110 quench inactive
Cc1ccc2nc(NS(=O)(=O)c3cn(C)nc3C)sc2c1	none
CCCCc1ncc(CN2CCC(n3nccc3NC(=O)c3ccccc3Cl)CC2)[nH]1	none
CN(C)CCCNC(=O)C[C@H]1C[C@H](C(=O)N2CCOCC2)[C@@]2(CCC3CCCC3)c3[nH]c4cc(-c5ccco5)ccc4c3CCN2C1=O	Apaf1 inhib 67 (no result: EBNA-1 inhibitor, GSTO1 inh, ZTA DNA inh) | Apaf-1 inh conf2 inactive | Rh110 quench inactive
O=C(NC1=C(Nc2ccc(F)cc2)C(=O)c2ccccc2C1=O)c1ccc(Cl)cc1	Apaf1 inhib 70 | Apaf-1 inh conf2 68 | Rh110 quench inactive | Fluor interf inh inactive
COc1cc2c(C#N)c(N3CCN(C)CC3)nc(N)c2c(N)n1	none
Cc1cc(C)cc(C(=O)NCC(=O)NNC(=O)CSc2ccccc2F)c1	none (no result: EBNA-1 inhibitor, GSTO1 inh)
COC(=O)c1ccc(COC(=O)C2CCN(S(=O)(=O)c3ccccc3C(=O)OC)CC2)cc1	none (no result: EBNA-1 inhibitor, GSTO1 inh, ZTA DNA inh)

High-throughput results deposited in PubChem BioAssay by several laboratories.
